Results: ChEMBL document CHEMBL3132763, “Repurposing human Aurora kinase inhibitors as leads for anti-protozoan drug discovery” (Medchemcomm, 2014)

Experiments:
[1] = tested on: Plasmodium falciparum; test: Antiprotozoal activity against chloroquine-resistant Plasmodium falciparum C2B assessed as growth inhibition after 72 hrs by SYBR Green dye-based fluorescence assay; format: functional, organism-based
[2] = tested on: Plasmodium falciparum; test: Antiprotozoal activity against chloroquine-resistant Plasmodium falciparum W2 assessed as growth inhibition after 72 hrs by SYBR Green dye-based fluorescence assay; format: functional, organism-based; details: W2, 72 h
Summary of the method: (§1)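 Laboratory strains (D6, TM91C235, W2) in long-term culture, late-ring/early-trophozoite stage, seeded into pre-dosed 384-well plates at 0.3% parasitemia and 2% hematocrit. Twelve two-fold dilutions from DMSO, final 0.5–10000 ng/ml, in duplicate or quadruplicate. Incubated 72 h at 37°C under 5% CO2/5% O2/90% N2. Lysis buffer with SYBR Green I (final 10x) added, then 24 h dark at room temperature. Fluorescence read; IC50/IC90 from sigmoidal variable-slope fit. Chloroquine 2000 ng/ml batch control.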

[3] = tested on: Plasmodium falciparum; test: Antiprotozoal activity against chloroquine/mefloquine/pyrimethamine-resistant Plasmodium falciparum C235 assessed as growth inhibition after 72 hrs by SYBR Green dye-based fluorescence assay; format: functional, organism-based; details: C235, 72 h; summary of the method: as §1
[4] = Cytotoxicity against human HepG2 cells after 48 hrs by MTT assay; format: cell-based; details: read-out: TC50
Summary of the method: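 HepG2 cells in supplemented MEM, 9570 cells/well, plated overnight at 37°C. Twelve 1.6-fold dilutions in duplicate, 57–10,000 ng/ml, 48 h. MTT added for 1 h at room temperature in the dark; formazan dissolved in acidified isopropanol; absorbance read. IC50 by sigmoidal variable-slope nonlinear regression; mefloquine served as plate control.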

[5] = tested on: Plasmodium falciparum; test: Antiprotozoal activity against Plasmodium falciparum D6 assessed as growth inhibition after 72 hrs by SYBR Green dye-based fluorescence assay; format: functional, organism-based; details: D6, 72 h; summary of the method: as §1
[6] = tested on: Leishmania major; test: Antiprotozoal activity against intracellular amastigote stage of Leishmania major infected in mouse […] cells assessed as growth inhibition after 96 hrs by luciferase reporter gene assay; format: functional, organism-based
Summary of the method: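 RAW 264.7 macrophages (10,000/well, DMEM/10% HIFBS, 24 h at 37°C) infected overnight with luciferase-expressing L. major promastigotes (100,000/well), then washed three times. Twelve two-fold dilutions in duplicate, final 0.5–10,000 ng/ml, 96 h at 37°C, 5% CO2. Luciferin added for 30 min; luminescence read. IC50 by sigmoidal variable-slope nonlinear regression.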

[7] = tested on: Leishmania major; test: Antiprotozoal activity against promastigote stage of Leishmania major assessed as growth inhibition after 44 hrs by AlamarBlue staining-based fluorescence assay; format: functional, organism-based
[8] = tested on: Trypanosoma brucei; test: Antiprotozoal activity against Trypanosoma brucei 427 assessed as growth inhibition after 48 hrs by PrestoBlue-based fluorescence assay; format: functional, organism-based; details: Trypanosoma brucei, 427, 48 h
Summary of the method: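 T. brucei brucei strain 427 at 5 × 10^3 cells/well in HMI-9 with compound; 37°C, 5% CO2, 48 h. PrestoBlue added for a further 4 h; fluorescence read at ex 530 / em 590 nm.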

[9] = Selectivity ratio of TC50 for human HepG2 cells to EC50 for Plasmodium falciparum D6; format: ADME, cell-based

| SMILES | EC50 [1] [nM] | EC50 [2] [nM] | EC50 [3] [nM] | CC50 at 48 h [4] [nM] | EC50 [5] [nM] | EC50 [6] [nM] | EC50 [7] [nM] | EC50 [8] [nM] | selectivity ratio [9] |
| --- | --- | --- | --- | --- | --- | --- | --- | --- | --- |
| CC(=O)N1C(=O)/C(=C(\Nc2ccc(CN3CCCCC3)cc2)c2ccccc2)c2cc([N+](=O)[O-])ccc21 | 249 | 307 | 271 | > 6000 | 275 | 2040 | 1080 | 130 |  |
| CC(=O)N1C(=O)/C(=C(\Nc2ccc(CN3CCCCC3)cc2)c2ccccc2)c2cc(N)ccc21 | 210 | 241 | 243 | 1810 | 218 | > 4000 | > 4000 | 3250 |  |
| Nc1ccc2c(c1)/C(=C(/Nc1ccc(CN3CCCCC3)cc1)c1ccccc1)C(=O)N2 | 175 | 228 | 176 | > 6000 | 199 | > 4000 | 790 | 1160 |  |
| CS(=O)(=O)Nc1ccc2c(c1)/C(=C(/Nc1ccc(CN3CCCCC3)cc1)c1ccccc1)C(=O)N2 |  | 86 | 58 | 200 | 52 | > 4000 | 390 | 20 |  |
| O=C1Nc2ccc(NS(=O)(=O)c3ccccc3)cc2/C1=C(/Nc1ccc(CN2CCCCC2)cc1)c1ccccc1 | 82 | 144 | 120 | 3290 | 107 | 1910 | 850 | 10 |  |
| CC(=O)Nc1ccc2c(c1)/C(=C(/Nc1ccc(CN3CCCCC3)cc1)c1ccccc1)C(=O)N2 | 56 | 88 | 74 | > 6000 | 68 | > 4000 | 1520 | 150 |  |
| CCS(=O)(=O)Nc1ccc2c(c1)/C(=C/Nc1ccc(CN3CCCCC3)cc1)C(=O)N2 | 173 | 273 | 242 | 5000 | 241 | > 4000 | 2770 | 1320 |  |
| CCS(=O)(=O)Nc1ccc2c(c1)/C(=C(\C)Nc1ccc(CN3CCCCC3)cc1)C(=O)N2 | 1060 | 1260 | 1190 | > 6000 | 1360 | > 4000 | > 4000 | 3360 |  |
| CC/C(Nc1ccc(CN2CCCCC2)cc1)=C1/C(=O)Nc2ccc(NS(=O)(=O)CC)cc21 | 143 | 347 | 255 | > 6000 | 233 | > 4000 | 2800 | 1790 |  |
| CCCC/C(Nc1ccc(CN2CCCCC2)cc1)=C1/C(=O)Nc2ccc(NS(=O)(=O)CC)cc21 | 148 | 217 | 170 | > 6000 | 167 | > 4000 | 2600 | 1670 |  |
| CCS(=O)(=O)Nc1ccc2c(c1)/C(=C(/NC1CCN(C)CC1)c1ccccc1)C(=O)N2 | > 15000 | > 15000 | > 15000 | > 10000 | > 15000 | > 4000 | > 4000 | > 50000 |  |
| CCS(=O)(=O)Nc1ccc2c(c1)/C(=C(/Nc1ccccc1)c1ccccc1)C(=O)N2 | 117 | 143 | 118 | 4700 | 109 | > 4000 | > 4000 | 1440 | 50 |
| CCS(=O)(=O)Nc1ccc2c(c1)/C(=C(/Nc1ccc(C)cc1)c1ccccc1)C(=O)N2 | 1570 | 2490 | 1640 | 3100 | 1610 | > 4000 | 2600 | 370 |  |
| CCS(=O)(=O)Nc1ccc2c(c1)/C(=C(/Nc1ccc(CN3CCOCC3)cc1)c1ccccc1)C(=O)N2 |  | 77 | 31 | 1310 | 54 | 1680 | 940 | 100 |  |
| CCS(=O)(=O)Nc1ccc2c(c1)/C(=C(/Nc1ccc(N3CCCCC3)cc1)c1ccccc1)C(=O)N2 | 735 | 832 | 647 | > 6000 | 595 | > 4000 | 620 | 1530 |  |
| O=C1Nc2ccccc2/C1=C(/Nc1ccc(CN2CCCCC2)cc1)c1ccccc1 | 160 | 273 | 227 | > 6000 | 230 | > 4000 | 770 | 70 |  |
| CO[C@@H](C(=O)N1Cc2n[nH]c(NC(=O)c3ccc(N4CCN(C)CC4)cc3)c2C1)c1ccccc1 [DANUSERTIB] |  |  |  | 4000 | 857 |  | > 21000 |  |  |
| CCS(=O)(=O)Nc1ccc2c(c1)/C(=C(/Nc1ccc(CN3CCCCC3)cc1)c1ccccc1)C(=O)N2 [HESPERADIN] | 14 | 21 | 10 | < 200 | 10 | 2370 | 120 | 60 |  |
| Cc1cc(Nc2cc(N3CCN(C)CC3)nc(Sc3ccc(NC(=O)C4CC4)cc3)n2)n[nH]1 [TOZASERTIB] |  |  |  | 3300 | 838 |  | > 21000 | 10000 |  |
